Results taken from ChEMBL document CHEMBL4610116, “Salicylanilide Analog Minimizes Relapse of Clostridioides difficile Infection in Mice” (J Med Chem, 2020).
In brackets after ≈: the same amount, converted by molar mass. Activity calls are given as the source filed them. No cut-off for these calls is given here.

What was measured:
[1] = MRT in cefoperazone-treated C57Bl/6J mouse at 1 mg/kg, po dosed each day for 5 days by LC/MS-SRM analysis; format: ADME, organism-based; conditions: in vivo
Method in brief: (§1)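 C57Bl/6J mice pre-treated with cefoperazone 0.5 mg/mL in drinking water for 10 days, then a 2-day washout. Oral dose of 1 mg/kg given daily for 5 days. Bled at 5, 10, 30 min and 1, 2, 4, 10, 24 h after dosing on the first and final days; n = 3 per time point. Plasma mixed with 2 volumes acetonitrile containing internal standard, centrifuged, supernatant analysed by LC/MS-SRM.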

Clostridioides difficile [2] = assay: Antimicrobial activity against Clostridioides difficile CD10463 incubated for 20 to 24 hrs by broth microdilution method; format: functional
Method in brief: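 Broth microdilution in pre-reduced BHIS using two-fold serial dilutions and ~5 × 10⁵ cfu/mL inoculum. Incubated 20–24 h at 37°C, anaerobic (8% H₂, 8% CO₂, 84% N₂). MIC read by the Lambert-Pearson method; duplicates.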

[3] = Tmax in cefoperazone-treated C57Bl/6J mouse at 1 mg/kg, po dosed each day for 5 days by LC/MS-SRM analysis; format: ADME, organism-based; conditions: in vivo; method in brief: as §1
Clostridioides difficile [4] = assay: (§2) Suppression of relapse of Clostridioides difficile 630 infection in cefoperazone-treated C57BL/6J mouse model of recurrent Clostridioides difficile 630 infection assessed as reduction in group-Bacteroidaceae level at 5 mg/kg, po for 5 days from day 4 to 9 after infection with spores measured on day day 14; format: functional, organism-based
Method in brief: (§3)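 Recurrent CDI model in cefoperazone-treated C57BL/6J mice challenged with strain 630 and gavaged on days 4–9 (n = 6 per group). Cecal tissue snips collected at necropsy underwent 16S rRNA gene community sequencing on Illumina MiSeq.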

[5] = (§4) Effect on gut microbiota in cefoperazone-treated C57BL/6J mouse model of recurrent Clostridioides difficile 630 infection assessed as increase in alpha-diversity at 5 mg/kg, po for 5 days from day 4 to 9 after infection with spores measured on day day 14 by 16S rRNA Illumina sequencing analysis; format: ADME, organism-based; conditions: in vivo, 120 h; method in brief: as §3
Clostridioides difficile [6] = assay: as §2, with “incidence of animals with microbial load (total vegetative cells plus spores) load below the limit of detection” for “reduction in group-Bacteroidaceae level”, “13 post drug cessation” for “day 14”; format: functional
Method in brief: (§5)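 Five-week-old C57BL/6J mice of both sexes given cefoperazone 0.5 mg/ml in drinking water for 5 days, then a 2-day washout. Oral challenge with C. difficile 630 spores on day 0. Oral gavage in 2-(hydroxypropyl)-cyclodextrin vehicle on days 4–9; n = 6 per group. Body weight recorded daily. Feces or cecal contents suspended 1:10 in PBS, serially diluted and plated on TCCFA, incubated anaerobically at 37°C for 24 h; results as CFU/g.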

[7] = Cmax in non-antibioticc-treated C57Bl/6J mouse at 0.3 mg/kg, iv and measured after 5 mins to 24 hrs by LC/MS-SRM analysis; format: ADME, organism-based; parameters: dose 0.3 mg/kg, route intravenous; conditions: in vivo
Method in brief: (§6)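 Non-antibiotic-treated C57Bl/6J mice given a single i.v. dose of 0.3 mg/kg; n = 3 per time point. Bled at 5, 10, 30 min and 1, 2, 4, 8, 24 h. Plasma mixed with 2 volumes acetonitrile containing internal standard, centrifuged, supernatant quantified by LC/MS-SRM.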

[8] = as §4, with “abundance of phylum Firmicutes” for “alpha-diversity”; format: ADME, organism-based; conditions: in vivo, 120 h; method in brief: as §3
Clostridioides difficile [9] = assay: as §2, with “microbial load (total vegetative cells plus spores)” for “group-Bacteroidaceae level”, “spores” for “spores measured on day day 14”; format: functional, organism-based; method in brief: as §5
[10] = AUC in cefoperazone-treated C57Bl/6J mouse at 1 mg/kg, po dosed each day for 5 days by LC/MS-SRM analysis; format: ADME, organism-based; conditions: in vivo; method in brief: as §1
Clostridioides difficile [11] = assay: as §2, with “toxin activity in cecal content” for “group-Bacteroidaceae level”; format: functional, organism-based
Method in brief: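 Mice challenged with strain 630 spores after cefoperazone; drug given 5 mg/kg by gavage, days 4–9, vehicle hydroxypropyl-cyclodextrin. Cecal content at day 14 diluted 1:10 in PBS, filtered, then serially diluted to 10⁻⁶. Dilutions preincubated 40 min at room temperature with PBS or antitoxin, then added to Vero cells overnight at 37°C. Titer is the reciprocal of the highest dilution rounding 80% of cells.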

[12] = Clearance in non-antibioticc-treated C57Bl/6J mouse at 0.3 mg/kg, iv and measured after 5 mins to 24 hrs by LC/MS-SRM analysis; format: ADME, organism-based; conditions: in vivo; method in brief: as §6
[13] = Volume of distribution at steady state in non-antibioticc-treated C57Bl/6J mouse at 0.3 mg/kg, iv and measured after 5 mins to 24 hrs by LC/MS-SRM analysis; format: ADME, organism-based; conditions: in vivo; method in brief: as §6
[14] = MRT in non-antibioticc-treated C57Bl/6J mouse at 0.3 mg/kg, iv and measured after 5 mins to 24 hrs by LC/MS-SRM analysis; format: ADME, organism-based; conditions: in vivo; method in brief: as §6
[15] = as §4, with “abundance of Lachnospiraceae” for “alpha-diversity”; format: ADME, organism-based; conditions: in vivo, 120 h; method in brief: as §3
[16] = AUC in non-antibioticc-treated C57Bl/6J mouse at 0.3 mg/kg, iv and measured after 5 mins to 24 hrs by LC/MS-SRM analysis; format: ADME, organism-based; parameters: time upper 24 hr, time lower 0.083 hr, dose 0.3 mg/kg, route intravenous; conditions: in vivo; method in brief: as §6
[17] = Instantaneous volume of distribution in non-antibioticc-treated C57Bl/6J mouse at 0.3 mg/kg, iv and measured after 5 mins to 24 hrs by LC/MS-SRM analysis; format: ADME, organism-based; conditions: in vivo; method in brief: as §6
[18] = Oral bioavailability in cefoperazone-treated C57Bl/6J mouse at 1 mg/kg dosed each day for 5 days by LC/MS-SRM analysis; format: ADME, organism-based; conditions: in vivo
[19] = Cytotoxicity in HEK293T/17 cells assessed as reduction in cell viability incubated for 16 hrs by MTS assay; format: cell-based; conditions: human
Method in brief: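 HEK 293T/17 cells seeded at 2 × 10⁴ per well in DMEM and allowed to adhere 24 h at 37°C, 5% CO₂. Exposed to 0.020–40 µM compound in DMEM for 16 h, then MTS read-out after 1 h at 37°C. Normalized to untreated cells and to 0.2 mM digitonin; duplicates.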

Clostridioides difficile [20] = assay: as §2, with “microbial load (total vegetative cells plus spores)” for “group-Bacteroidaceae level”, “9” for “day 14”; format: functional, organism-based; method in brief: as §5
Clostridioides difficile [21] = assay: as §2, with “microbial load (total vegetative cells plus spores) in cecal content” for “group-Bacteroidaceae level”; format: functional, organism-based; method in brief: as §5
Clostridioides difficile [22] = assay: Suppression of relapse of Clostridioides difficile 630 infection in cefoperazone-treated C57BL/6J mouse model of recurrent Clostridioides difficile 630 infection assessed as reduction in body weight loss at 5 mg/kg, po for 5 days from day 4 to 9 after infection with spores; format: functional, organism-based; method in brief: as §5
Clostridioides difficile [23] = assay: as §2, with “group-Proteobacteria” for “group-Bacteroidaceae”; format: functional, organism-based; method in brief: as §3
[24] = Cmax in cefoperazone-treated C57Bl/6J mouse at 1 mg/kg, po dosed each day for 5 days by LC/MS-SRM analysis; format: ADME, organism-based; parameters: dose 1 mg/kg, route oral; conditions: in vivo; method in brief: as §1

O=C(Nc1cc(C(F)(F)F)c(Oc2ccc(Cl)cc2)c(C(F)(F)F)c1)c1cc(Cl)cc(Cl)c1O
MRT [1]: 9.7 h
MIC (Clostridioides difficile [2]): 0.03 µM (≈ 0.0163 µg/mL)
Tmax [3]: 2 h
Activity (Clostridioides difficile [4]): Active
Activity [5]: Non-Toxic
Activity (Clostridioides difficile [6]): 50%
Cmax [7]: 1630 nM
Activity [8]: Non-Toxic
Activity (Clostridioides difficile [9]): Active
AUC at 120 h [10]: 23.2 µM·h
Activity (Clostridioides difficile [11]): Active
clearance [12]: 1 mL/min/kg
Vdss [13]: 7.9 mL
MRT [14]: 5.26 h
Activity [15]: Non-Toxic
AUC [16]: 9.23 µM·h
Vc [17]: 8.5 mL
bioavailability [18]: 76%
Activity [19]: > 2.5 µM
Activity (Clostridioides difficile [20]): Active
Activity (Clostridioides difficile [21]): Active
Activity (Clostridioides difficile [22]): Active
Activity (Clostridioides difficile [23]): Active
Cmax [24]: 1780 nM
